Measurements pooled from the literature.
Compare with care: the assays were run in different laboratories.
MET Y1235D: Hepatocyte growth factor receptor (MET, Homo sapiens, UniProt P08581, Y1235D)
MET: Hepatocyte growth factor receptor (MET, Homo sapiens, UniProt P08581)
MET M1250T: Hepatocyte growth factor receptor (MET, Homo sapiens, UniProt P08581, M1250T)

| SMILES | target | assay | conditions | measurement | result |
| --- | --- | --- | --- | --- | --- |
| N#CC1(c2ccccn2)CCN(Cc2cc(C(=O)O)c(=O)n3ccccc23)CC1 | MET Y1235D | cell-free assay, competition with immobilised ligand | 1 µM | remaining binding | 99% |
| CC(C)(C)c1cc(C=C(C#N)C#N)cc(Br)c1O | MET | enzyme activity, inhibitor | 0.5 µM | remaining activity | 111% |
| C#Cc1n[nH]c2c(-c3cn(C(C)c4ccccn4)c(=O)[nH]c3=O)cc(F)cc12 (stereo not shown) | Hepatocyte growth factor receptor (MET, Homo sapiens, UniProt P08581, D1228H) | enzyme activity, inhibitor | 1 µM | inhibition | 100% |
| Nc1ncc(-c2nc(N3CCOCC3)nc(N3CCOCC3)n2)c(C(F)F)n1 | MET Y1235D | cell-free assay, competition with immobilised ligand | 10 µM | remaining binding | 92% |
| COc1ncccc1-c1cnn2ccc(N3CCN(C(=O)OC(C)C)CC3)nc12 | MET | binding, competition with immobilised ligand | 1 µM | remaining binding | 88% |
| Cn1cncc1[C@](O)(COc1ccc(C#N)cc1-c1ccc(OC(F)(F)F)cc1)c1ccc(C#N)cc1 | MET M1250T | cell-free assay, competition with immobilised ligand | 1 µM | remaining binding | 100% |
| Cn1cc(-c2cccc(N3CCc4c(sc5c4CC(C)(C)C5)C3=O)c2CO)cc(Nc2ccncn2)c1=O | MET M1250T | enzyme activity, inhibitor | 1 µM | inhibition | 5% |
| O=c1[nH]c2ccccc2n1C1CCN(Cc2ccc(-c3[nH]c4cc5ncnc5cc4nc3-c3ccccc3)cc2)CC1 | MET | cell-free assay | 0.5 µM | remaining signal | 102% |
| Cc1nn(C)cc1-c1nc2c(N3CCN(Cc4ccc(Cl)cc4)CC3)c(Cl)cnc2[nH]1 | MET | binding, competition with immobilised ligand | 1 µM | remaining binding | 83% |
| Cn1cc(-c2cc(F)cc(N3CCn4c(cc5c4CCCC5)C3=O)c2CO)cc(Nc2ccc(N3CCN(C4COC4)CC3)cn2)c1=O | MET | enzyme activity, inhibitor | 0.1 µM | inhibition | 15% |
